Activity calls are given as the source filed them. The calls are words filed in the database; no cut-off is given here.

For one experiment, the system named is Toxoplasma gondii. Put plainly: Stimulation of Toxoplasma gondii recombinant PBGS using 5-ALA as substrate relative to control. Summed up: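 Recombinant T. gondii PBGS (hemB in pET-21b, expressed in BL21 E. coli) at 250 nM subunit in 100 mM Tris-HCl pH 8.0, 1 mM MgCl2, 5 mM DTT, with 200 μM 5-ALA, 20 min at 36 °C. Porphobilinogen was read with Ehrlich's reagent, and turnover was kept at or below 30%.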

Experiment [1] concerns the target T1, Delta-aminolevulinic acid dehydratase (Wolbachia sp. subsp. Brugia malayi (strain TRS)) (UniProt Q5GSR3).
T1 sequence (whole entry): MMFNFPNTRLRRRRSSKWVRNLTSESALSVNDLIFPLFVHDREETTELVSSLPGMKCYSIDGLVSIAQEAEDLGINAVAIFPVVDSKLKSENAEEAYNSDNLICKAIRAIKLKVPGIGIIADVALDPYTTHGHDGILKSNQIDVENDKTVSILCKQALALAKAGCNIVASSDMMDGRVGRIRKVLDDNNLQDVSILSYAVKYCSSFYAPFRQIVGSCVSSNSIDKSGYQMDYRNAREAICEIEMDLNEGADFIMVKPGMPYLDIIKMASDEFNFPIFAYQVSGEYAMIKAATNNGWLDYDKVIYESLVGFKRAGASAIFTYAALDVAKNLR
The note with it: 25 to 2500 uM.

Experiment [2] has as its target Delta-aminolevulinic acid dehydratase (Pseudomonas aeruginosa (strain ATCC 15692 / PAO1 / 1C / PRS 101 / LMG12228)) (UniProt Q59643). Nature of the experiment: Stimulation of Pseudomonas aeruginosa PAO1 recombinant PBGS using 5 mM 5-ALA as substrate assessed as change in enzyme affinity for Mg2+ at 10 to 10000 uM at pH 8 by buffer scan assay in presence of MgCl2. The method in brief:
(§1)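 Mg2+ or substrate response curves recorded with and without wALADin1; VMAX, KM and Mg2+ affinity derived from the fits.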

Experiment [3] concerns the target T2, Delta-aminolevulinic acid dehydratase (Escherichia coli (strain K12)) (UniProt P0ACB2).
T2 sequence (whole entry): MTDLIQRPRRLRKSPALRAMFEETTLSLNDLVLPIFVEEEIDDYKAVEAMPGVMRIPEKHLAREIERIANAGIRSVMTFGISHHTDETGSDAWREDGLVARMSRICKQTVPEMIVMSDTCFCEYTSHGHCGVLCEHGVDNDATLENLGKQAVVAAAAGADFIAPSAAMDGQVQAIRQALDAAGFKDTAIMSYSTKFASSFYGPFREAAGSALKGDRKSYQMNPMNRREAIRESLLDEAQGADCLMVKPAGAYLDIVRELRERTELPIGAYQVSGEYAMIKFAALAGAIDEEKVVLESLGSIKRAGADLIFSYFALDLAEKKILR
Nature of the experiment: Stimulation of Escherichia coli recombinant PBGS using 5-ALA as substrate at 10 to 1000 uM at pH 8 in presence of 0.1 to 10000 uM MgCl2.

Experiment [4] concerns the target Delta-aminolevulinic acid dehydratase (Pseudomonas aeruginosa (strain ATCC 15692 / PAO1 / 1C / PRS 101 / LMG12228)) (UniProt Q59643). Put plainly: Inhibition of Pseudomonas aeruginosa PAO1 recombinant PBGS assessed as inhibition of octamer-inducing effect of Mg2+ by nondenaturing PAGE analysis. Summed up:
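PaPBGS (3 μg) preincubated 20 min at 37 °C in assay buffer with 1 mM Mg2+, 100 mM K+ and wALADin1, no 5-ALA. Run on 7.5% nondenaturing PAGE at 4 °C for 15–20 h. Coomassie for oligomer state; in-gel activity with 500 μM 5-ALA stained with Ehrlich's reagent.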

For experiment [5], the target named is T3, Delta-aminolevulinic acid dehydratase, chloroplastic (Pisum sativum) (UniProt P30124).
T3 sequence (whole entry): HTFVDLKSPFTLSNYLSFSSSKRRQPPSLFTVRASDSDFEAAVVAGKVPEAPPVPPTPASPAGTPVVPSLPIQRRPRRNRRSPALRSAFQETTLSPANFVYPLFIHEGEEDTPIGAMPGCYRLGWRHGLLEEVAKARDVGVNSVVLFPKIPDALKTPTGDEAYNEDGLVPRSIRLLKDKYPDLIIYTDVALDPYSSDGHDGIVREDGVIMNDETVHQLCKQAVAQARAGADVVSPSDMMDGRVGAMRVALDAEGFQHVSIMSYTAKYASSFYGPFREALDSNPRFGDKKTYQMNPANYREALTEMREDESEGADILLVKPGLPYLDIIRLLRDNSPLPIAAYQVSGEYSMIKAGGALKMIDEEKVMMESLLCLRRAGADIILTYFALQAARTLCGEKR
Nature of the experiment: Competitive inhibition of Pisum sativum PBGS using 5-ALA as substrate at 6.25 to 100 uM. The settings on record: Lathyrus oleraceus.

For experiment [6], the target named is Delta-aminolevulinic acid dehydratase (Yersinia enterocolitica W22703) (UniProt F4MUJ9). Put plainly: Stimulation of Yersinia enterocolitica recombinant PBGS expressed in Escherichia coli using 5-ALA as substrate at 10 to 1000 uM at pH 8 in presence of 0.1 to 10000 uM MgCl2.
Chain of Delta-aminolevulinic acid dehydratase (Yersinia enterocolitica W22703) (F4MUJ9 as listed by the source): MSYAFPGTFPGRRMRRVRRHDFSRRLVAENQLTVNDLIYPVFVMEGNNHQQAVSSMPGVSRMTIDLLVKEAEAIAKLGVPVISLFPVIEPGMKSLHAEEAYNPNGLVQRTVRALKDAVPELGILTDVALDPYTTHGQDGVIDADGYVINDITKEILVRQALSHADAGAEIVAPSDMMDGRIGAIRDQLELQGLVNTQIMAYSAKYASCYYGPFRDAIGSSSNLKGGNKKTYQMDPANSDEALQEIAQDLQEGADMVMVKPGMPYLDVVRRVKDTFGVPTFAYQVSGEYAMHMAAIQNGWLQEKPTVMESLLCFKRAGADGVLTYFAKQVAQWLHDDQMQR
The target of experiment [7] is Delta-aminolevulinic acid dehydratase (Pseudomonas aeruginosa (strain ATCC 15692 / PAO1 / 1C / PRS 101 / LMG12228)) (UniProt Q59643). Nature of the experiment: Binding affinity to Pseudomonas aeruginosa PAO1 recombinant PBGS at 100 to 500 uM by thermal shift assay in presence of KCl.
Chain of Delta-aminolevulinic acid dehydratase (Pseudomonas aeruginosa (strain ATCC 15692 / PAO1 / 1C / PRS 101 / LMG12228)) (Q59643 whole entry): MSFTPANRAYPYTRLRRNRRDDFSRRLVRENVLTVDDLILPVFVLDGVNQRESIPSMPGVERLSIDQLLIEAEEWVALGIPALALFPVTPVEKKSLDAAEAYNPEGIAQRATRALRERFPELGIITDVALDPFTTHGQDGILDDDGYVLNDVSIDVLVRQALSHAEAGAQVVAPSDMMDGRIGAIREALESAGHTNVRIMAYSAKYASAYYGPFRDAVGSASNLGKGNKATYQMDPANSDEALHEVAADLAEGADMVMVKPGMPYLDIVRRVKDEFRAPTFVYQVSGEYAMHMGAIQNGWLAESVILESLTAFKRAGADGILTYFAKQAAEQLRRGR
For experiment [8] the target is unchanged. Nature of the experiment: Inhibition of Pseudomonas aeruginosa PAO1 recombinant PBGS using low 5-ALA level as substrate at 50 to 200 uM by buffer scan assay.
For experiment [9] the target is unchanged. Nature of the experiment: Inhibition of Pseudomonas aeruginosa PAO1 recombinant PBGS using 0.2 mM 5-ALA as substrate at 50 to 200 uM at pH 7.5 in presence of KCl by buffer scan assay.
Experiment [10] deals with T2, Delta-aminolevulinic acid dehydratase (Escherichia coli (strain K12)). Put plainly: Inhibition of Escherichia coli recombinant PBGS using 5-ALA as substrate at 50 to 200 uM at pH 7 to 8.5 by buffer scan assay in presence of KCl.
The target in experiment [11] is T3, Delta-aminolevulinic acid dehydratase, chloroplastic (Pisum sativum). Put plainly: Non-competitive inhibition of Pisum sativum PBGS using 5-ALA as substrate at 6.25 to 100 uM. The note with it: Lathyrus oleraceus.
For experiment [12], the target named is Delta-aminolevulinic acid dehydratase (Pseudomonas aeruginosa (strain ATCC 15692 / PAO1 / 1C / PRS 101 / LMG12228)) (UniProt Q59643). Put plainly: Binding affinity to Pseudomonas aeruginosa PAO1 recombinant PBGS at 100 to 500 uM by thermal shift assay.
Experiment [13] shares this target. Nature of the experiment: Inhibition of Pseudomonas aeruginosa PAO1 recombinant PBGS using 0.2 mM 5-ALA as substrate at 50 to 200 uM at low pH by buffer scan assay.
For experiment [14] the target is unchanged. Put plainly: Stimulation of Pseudomonas aeruginosa PAO1 recombinant PBGS using 5 mM 5-ALA as substrate assessed as increase in Vmax at 50 to 200 uM at pH 8 by Michaelis-Menten plot analysis in presence of MgCl2. Summed up: as §1
The target in experiment [15] is T2, Delta-aminolevulinic acid dehydratase (Escherichia coli (strain K12)). Put plainly: Inhibition of Escherichia coli recombinant PBGS using 5-ALA as substrate at 50 to 200 uM at pH 7 to 8.5 by buffer scan assay.
For experiment [16], the target named is Delta-aminolevulinic acid dehydratase (Yersinia enterocolitica W22703) (UniProt F4MUJ9). Nature of the experiment: Inhibition of Yersinia enterocolitica recombinant PBGS expressed in Escherichia coli using 5-ALA as substrate at 50 to 200 uM at pH 7 to 8.5 by buffer scan assay in presence of KCl.

As for `O=C(O)c1ccc2c(c1)nc(CCNC(=O)c1cccs1)n2Cc1cccc(C(F)(F)F)c1`, the Smax in the experiment with Toxoplasma gondii was found to be 128%. Besides, the inhibition entry in experiment [1], in experiment [5], in experiment [8], in experiment [9], in experiment [10] and in experiment [11] was “Active” throughout. Also, the inhibition result in experiment [13], in [15] and in [16] was “Active” throughout. In addition, the outcome in [2], in [3], in experiment [6], in experiment [7], in experiment [12] and in experiment [14] was Active. The inhibition entry in [4] is “Dose-dependent effect”.

Source of the values: ChEMBL document CHEMBL3286371, “wALADin benzimidazoles differentially modulate the function of porphobilinogen synthase orthologs” (J Med Chem, 2014).
